Shown are actives, neighbours in structure and some others; about 4.3% of the full set was active somewhere.
m5-HT2A agonist: agonists of mouse serotonin 5-HT2A receptor (HTR2A); P35363; AID 624169; CHO-K1 mHTR2A beta-arrestin complementation, luminescence; percent of 30 µM serotonin response; hit rate 0.66% among 360,000; activation, % at 7.6 µM;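 active = activation above a run cutoff, the mean activation of all tested compounds plus 3 SD, cut at about 14% in these data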
TAAR1 agonist: agonists of human TAAR1 | Q96RJ0 | CHO RD-HGA16 TAAR1, Fluo-8 calcium fluorescence; vehicle wells 0%, saturating PEA agonist 100% | activation, % at 3 µM | hit rate 0.99% among 360,000;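 active = activation above the mean activation of all test compounds in the run plus 3 SD, cut at about 38% in these data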
Target sequence (Q96RJ0 whole entry, looked up): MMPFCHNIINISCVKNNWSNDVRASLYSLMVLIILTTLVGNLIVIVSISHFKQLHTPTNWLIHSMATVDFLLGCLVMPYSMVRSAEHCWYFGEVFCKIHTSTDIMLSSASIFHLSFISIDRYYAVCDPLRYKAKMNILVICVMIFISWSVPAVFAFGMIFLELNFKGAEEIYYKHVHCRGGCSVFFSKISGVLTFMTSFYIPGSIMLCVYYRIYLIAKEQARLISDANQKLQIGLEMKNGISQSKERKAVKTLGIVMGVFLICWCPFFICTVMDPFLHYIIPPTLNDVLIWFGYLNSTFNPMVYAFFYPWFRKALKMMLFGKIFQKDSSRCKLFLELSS
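Benchmarks: low control DMSO, high control PEA (EC100); System: CHO RD-HGA16 cells carrying human TAAR1 plus Gα16; Detection: Fluo-8 fluorescence, 5 s baseline then 140 s kinetic read; Schedule: 17-24 h plating, Fluo-8 75 min 37 °C, 30 min RT; Read-out basis: % activation from peak over basal fluorescence ratio, DMSO-to-PEA scaled.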
MC4R barr agon: human MC4R agonism via beta-arrestin | P32245 | U2OS MC4R beta-arrestin complementation, luminescence; percent of melanotan II response, DMSO zero | activation, % at 8.9 µM | hit rate 0.98% among 360,000 | AID 540308;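 active = activation above a per-plate cutoff, the mean activation of sample wells on that plate plus 3 SD, cut at about 8% in these data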
Target sequence (P32245 whole entry, looked up): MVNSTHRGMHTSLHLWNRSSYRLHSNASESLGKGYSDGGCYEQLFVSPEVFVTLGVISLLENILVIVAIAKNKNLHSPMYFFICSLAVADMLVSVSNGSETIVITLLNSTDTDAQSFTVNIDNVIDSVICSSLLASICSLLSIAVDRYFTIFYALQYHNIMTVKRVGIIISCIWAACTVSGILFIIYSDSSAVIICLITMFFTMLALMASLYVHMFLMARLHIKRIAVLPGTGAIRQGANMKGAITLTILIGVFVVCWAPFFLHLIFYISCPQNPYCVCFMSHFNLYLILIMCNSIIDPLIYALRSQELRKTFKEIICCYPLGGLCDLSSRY
B2AR ag: human beta-2 adrenergic receptor agonism by FAP; P07550; Am2.2-beta2AR cells, FAP receptor internalization, flow cytometry; response, % (test concentration not listed); hit rate 0.43% among 340,000; AID 504454;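 active = response above a set limit, near 3 SD of response in nonfluorescent compounds, cut at about 42% in these data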
TAAR1 antag: human TAAR1 antagonism; Q96RJ0; hit rate 1.5% among 360,000; AID 624466; CHO RD-HGA16 TAAR1, Fluo-8 calcium fluorescence, antagonist; inhibition, % at 3 µM;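 active = inhibition above a per-plate cutoff, the mean inhibition of test compounds on that plate plus 3 SD, cut at about 49% in these data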
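System: CHO RD-HGA16 cells bearing hTAAR1. Reagent: EC80 β-phenethylamine stimulus. Schedule: seeding 17-24 h prior, 75-min 37 °C, 30-min RT dye loading. Signal: Fluo-8 intracellular calcium dye fluorescence, real-time kinetic reads. Read-out: % inhibition from peak post-agonist over basal fluorescence ratio. Benchmarks: vehicle wells and EC80 agonist wells. Replicates: n of 1.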
MC4R antag cAMP: blocks human MC4R cAMP signaling | P32245 | MC4R-expressing cells, MTII-stimulated cAMP, LANCE TR-FRET | inhibition, % at 6.5 µM | hit rate 0.48% among 360,000;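 active = inhibition above its plate's cutoff, the mean of tested wells on that plate plus 3 SD, cut at about 29% in these data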
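Material: U2OS-MC4R stable cell line | Reagent: Melanotan II challenge after compound preincubation | Doses: One concentration, 6.5 µM nominal | Incubation: 30-min compound preincubation, 1-h Melanotan II challenge, 1-h detection, room temperature | Signal: TR-FRET cAMP assay | Replicates: One well per compound, no replicates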
TAAR1 ag confirm: human TAAR1 agonism, confirmed; shares compounds with TAAR1 agonist; CHO RD-HGA16 TAAR1, Fluo-8 calcium fluorescence; scaled: DMSO 0%, maximal phenethylamine 100%; activation, % at 3 µM; hit rate 82% among 2,400; AID 651783;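 active = activation above a cutoff set at the run's mean compound activation plus 3 SD, cut at about 39% in these data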
Ga16 ag counter: nonselective agonism, TAAR1 counter-screen; shares compounds with TAAR1 agonist; CHO-Ga16 parental, Fluo-8 calcium fluorescence; normalized to maximal ATP response, DMSO zero; activation, % at 3 µM; hit rate 50% among 2,400;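 active = activation above the run cutoff, the mean activation over all tested wells plus 3 SD, cut at about 12% in these data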
TAAR1 desensitize: counter-screen for human TAAR1 agonists: agonists that desensitize TAAR1. shares compounds with TAAR1 agonist. CHO RD-HGA16 hTAAR1, Fluo-8 calcium, beta-PEA response inhibition. inhibition, % at 3 µM. hit rate 46% among 2,400;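 active = inhibition above the run cutoff, the mean inhibition of all test compounds plus 3 SD, cut at about 49% in these data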;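 also: beta-PEA stimulus applied at its EC80; loss of beta-PEA calcium signal after compound pretreatment read as receptor desensitization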
Ga16 nonsel ant: nonselective Ga16 antagonism, counter-screen; shares compounds with TAAR1 agonist; CHO-Ga16 ATP-induced calcium, Fluo-8 fluorescence; inhibition, % at 3 µM; hit rate 39% among 2,400;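 active = inhibition above the plate's mean compound inhibition plus 3 SD, computed per plate, cut at about 22% in these data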
Hits are given with their value; i = inactive; nt = no result shown.

SMILES	m5-HT2A agonist	TAAR1 agonist	MC4R barr agon	B2AR ag	TAAR1 antag	MC4R antag cAMP	TAAR1 ag confirm	Ga16 ag counter	TAAR1 desensitize	Ga16 nonsel ant
O=C(CN1CCN(S(=O)(=O)c2ccccc2C(F)(F)F)CC1)NCc1cccs1	i	i	i	i	i	i	nt	nt	nt	nt
O=C(COC(=O)/C=C/c1ccc(Cl)cc1)NCCC1=CCCCC1	i	i	i	i	i	i	nt	nt	nt	nt
O=C(Nc1cccc(S(=O)(=O)C(F)F)c1)c1ccc(S(=O)(=O)N2CCOCC2)cc1	i	i	i	i	i	i	nt	nt	nt	nt
Cc1[nH]c2ccccc2c1C(=O)CN1C(=O)NC(C)(c2ccc(Cl)cc2Cl)C1=O (configuration not stated)	i	70	i	i	55	i	75	39	64	48
CNc1nc(NCCOc2ccccc2Cl)c2sccc2n1	i	72	i	nt	72	i	51	50	57	47
CCOc1ccc(C(CC(=O)O)NC(=O)C2c3ccccc3Oc3ccccc32)cc1 (configuration not stated)	i	i	i	i	i	i	nt	nt	nt	nt
COc1cc(OC)cc(C(=O)Nc2cccc(NC(C)=O)c2)c1	i	i	i	i	i	i	nt	nt	nt	nt
Cc1ccc(-c2cc3nc(NCCc4ccncc4)n(C)c(=O)c3s2)cc1	i	i	i	nt	i	i	nt	nt	nt	nt
CNc1nc(N)c([N+](=O)[O-])c(NC2CCCCC2)n1	i	60	i	i	i	i	90	42	i	i
CCc1c(-c2ccccc2Br)ncn1CCc1ccccc1OC	nt	44	nt	nt	53	nt	70	i	59	28
O=C(NCCc1cccs1)c1ccc(CS(=O)Cc2ccc(Cl)cc2)o1 (configuration not stated)	i	56	i	i	i	i	62	i	i	i
CC1CCCCC1NC(=O)c1ccc(-n2cncn2)c([N+](=O)[O-])c1 (configuration not stated)	i	i	i	i	i	i	nt	nt	nt	nt
O=C(O)CCc1ccc(-c2cccs2)n1CCc1ccccc1	i	62	i	i	i	i	83	i	73	i
O=C(NCCc1cccs1)c1ccc(Cl)cc1	i	79	i	i	i	i	84	i	76	i
O=C1NCCN1CCNc1nc(NCc2ccccc2)nc2ccsc12	i	89	i	nt	100	i	95	66	106	93
COc1cc(/C=C2/SC(=Nc3ccc(O)cc3)NC2=O)ccc1O	i	i	i	i	i	i	nt	nt	nt	nt
CCCc1c(-c2ccc(Cl)cc2)ncn1CCc1ccccc1OC	i	56	nt	nt	52	nt	82	15	83	26
N#Cc1c(N)sc2c1CCN(CCc1ccccc1)C2	i	79	i	i	i	i	84	i	64	i
CC(=O)Nc1ccc(C(=O)NCC2(N3CCCCC3)CCCCC2)cc1	i	i	i	i	i	i	nt	nt	nt	nt
CN(C)CCCN(C(=O)c1ccc(S(=O)(=O)N2CCc3ccccc32)cc1)c1nc2ccc(F)cc2s1	i	51	i	i	i	i	66	36	57	41
O=C(Cc1n[nH]c(=O)[nH]c1=O)N/N=C/c1ccccc1	i	66	i	i	i	i	74	i	55	i
COc1ccc(CCNC2=NCCS2)cc1	i	59	i	i	i	i	62	i	i	i
CCN(CC)S(=O)(=O)N1CCC(C(=O)NCC2COc3ccccc3O2)CC1 (configuration not stated)	i	nt	i	i	nt	i	nt	nt	nt	nt
CC1(C)C(=O)N(c2ccccc2Cl)C(=O)c2ccccc21	i	i	i	i	i	i	nt	nt	nt	nt
Cc1ccc2c(c1)N(C(=O)CCC(=O)NCc1cccc(F)c1)CCO2	i	i	i	i	i	i	nt	nt	nt	nt
SMILES	m5-HT2A agonist	TAAR1 agonist	MC4R barr agon	B2AR ag	TAAR1 antag	MC4R antag cAMP	TAAR1 ag confirm	Ga16 ag counter	TAAR1 desensitize	Ga16 nonsel ant
CCCN1CCCCC(NC(=O)c2ccc(Cl)cc2Cl)C1=O (configuration not stated)	nt	i	nt	nt	i	nt	nt	nt	nt	nt
CCCCCCN1CCN(C2CN(Cc3ccc([N+](=O)[O-])cc3)S(=O)(=O)C2)CC1 (configuration not stated)	i	i	i	nt	i	i	nt	nt	nt	nt
Nc1nc2c(ncn2[C@@H]2O[C@H](C(=O)N[C@@H](Cc3ccccc3)C(=O)NCc3ccc4c(c3)OCO4)[C@@H](O)[C@H]2O)c(=O)[nH]1	nt	i	nt	nt	i	nt	nt	nt	nt	nt
O=S1(=O)CC(N2CCCC2)CN1CCc1ccccc1 (configuration not stated)	i	56	nt	nt	i	nt	45	i	i	i
O=S1(=O)N=C(N2CCc3ccccc3C2)c2ccccc21	i	63	i	i	i	i	61	i	i	i
COc1cccc(CN2CCNC(=O)C2CC(=O)N2CCOc3ccccc3C2)c1OC (configuration not stated)	i	66	i	i	i	i	73	i	i	i
N/C(=N\N=C/c1ccc(F)cc1)N/N=C\c1ccc(F)cc1	i	70	i	i	63	i	81	i	77	i
CCCCc1c(-c2ccc(OC)c(OC)c2)ncn1CCc1ccccc1OC	i	59	nt	nt	58	nt	64	i	68	42
O=C(C[C@@H]1C=C[C@H](NC(=O)Cc2ccccn2)[C@@H](CO)O1)NCCc1ccccc1	i	nt	nt	nt	nt	nt	nt	i	nt	i
O=C(Cc1ccc(-n2cccc2)cc1)NCc1ccccc1Cl	i	77	i	i	50	i	i	i	i	i
O=C(OCCCOC(=O)c1ccccc1O)c1ccccc1O	nt	i	nt	nt	i	nt	nt	nt	nt	nt
CN1C(=O)c2ccc(N3CCCC3)cc2C1=O	i	i	i	i	i	i	nt	nt	nt	nt
CCc1nc2ccc(C(=O)Nc3cc(-c4ccccc4)ccc3OC)cn2c1N(C)Cc1ccc(OC)cc1	i	i	i	nt	i	i	nt	nt	nt	nt
CN(C)c1ccc(C=C2SC(=S)NC2=O)cc1	i	69	i	i	57	i	57	85	69	78
COc1ccc(Cl)cc1NC(=O)CSc1nnc(C2CC2)n1N	i	i	i	i	i	i	nt	nt	nt	nt
